Among the data in ChEMBL document CHEMBL1681681, “Synthesis and anti-migrative evaluation of moverastin derivatives” (Bioorg Med Chem Lett, 2011) are IC50 values, retold here.

A short description of experiment [1]: Cytotoxicity against human EC17 cells assessed as cell viability by trypan blue dye. The class given is cell-based. The gist of the method: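 EC17 cells are tested for viability by trypan blue dye exclusion. The 50% inhibitory concentration for viability is estimated from this assay.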
A short description of experiment [2]: Antimigratory activity against human EC17 cells assessed as inhibition of migration after 24 hrs by chemotaxis cell chamber assay. As to conditions: EC17, 24 h. The class given is functional, cell-based. The procedure, abridged:
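Chemotaxis chamber: EC17 cells in upper chamber with graded compound concentrations; lower chamber holds EC17-conditioned medium (from 24 h cultures in RPMI1640 + 1% FBS) as chemoattractant. After 24 h, cells migrated through the filter to its lower side are counted. Counts are mean SD of five fields. IC50 is derived from these counts.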

The target in experiment [3] is Protein farnesyltransferase (Homo sapiens, UniProt P49354+P49356). Briefly: Inhibition of protein farnesyltransferase from human EC17 cells using [3H]FPP and […]-H-Ras. Format: cell-based. The gist of the method: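 FTase is partially purified from EC17 cells. It is incubated with [3H]-farnesylpyrophosphate plus recombinant GST-H-Ras as substrates, with or without test compound. Compounds are tested up to 100 µM.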

With `C=C(CC[C@@]1(C)[C@H](C)CCC(=O)[C@@H]1C)C(O)Cc1c(O)cc(C)cc1O` (some centres undefined), the IC50 was > 28 µM in experiment [1], 21.4 µM in experiment [2] and > 100 µM in experiment [3].
Turning to `C=C(CCC1CCCCC1)C(O)Cc1c(O)cc(C)c(C=O)c1O` (centres undefined), the 50% inhibitory concentration (IC50) in experiment [1] is 87 µM; in experiment [2], 8.43 µM; in experiment [3] it was > 100 µM.
The corresponding values for `C=C(CC[C@@]1(C)[C@H](C)CCC(=O)[C@@H]1C)[C@H](O)Cc1c(O)cc(C)c(C=O)c1O` [MOVERASTIN A] are > 77 µM, 7.22 µM and > 100 µM.
On the same counts, the results for `Cc1cc(O)c(CC(O)C(C)CC[C@H]2[C@@H](C)CCCC2(C)C)c(O)c1C=O` (relative stereo) are 16 µM, 2.12 µM and > 100 µM.
The corresponding values for `Cc1cc(O)c2c(c1C=O)OCC(CC[C@H]1[C@@H](C)CCCC1(C)C)=CC2` (relative stereo) are 18 µM, 2 µM and > 100 µM.
Take `C=C(CC[C@H]1[C@@H](C)CCCC1(C)C)C(O)Cc1c(O)cc(C)c(C=O)c1O` (relative stereo): the IC50 in experiment [1] was found to be 46 µM; in experiment [2], 1.98 µM; in experiment [3], 14.7 µM.
On the same counts, the results for `C=C(CC[C@H]1[C@@H](C)CCCC1(C)C)C(O)Cc1c(O)cc(C)cc1O` (relative stereo) are 17 µM, 2.17 µM and > 100 µM.
On the same counts, the results for `C=C(CCc1c(C)cccc1C)C(O)Cc1c(O)cc(C)c(C=O)c1O` (centres undefined) are 45 µM, 10.6 µM and > 100 µM.
Consider `C=C(CCC12CC3CC(CC(C3)C1)C2)C(O)Cc1c(O)cc(C)c(C=O)c1O` (centres undefined), for which the results for the IC50 in experiment [1], in experiment [2] and in experiment [3] were 55 µM, 6.52 µM and > 100 µM, respectively.
The corresponding values for `C=C(CC[C@H]1[C@@H](C)CCCC1(C)C)C(O)Cc1c(OC)cc(C)c(C=O)c1O` (relative stereo) are 18 µM, 4.57 µM and > 100 µM.
Consider `C=C(C)C(O)Cc1c(O)cc(C)c(C=O)c1O` (centres undefined), for which the IC50 is > 130 µM in experiment [1], 30 µM in experiment [2] and > 100 µM in experiment [3].
The corresponding values for `C=C(CC/C=C(\C)CCC=C(C)C)C(O)Cc1c(O)cc(C)c(C=O)c1O` (centres undefined) are > 80 µM, 7.53 µM and > 100 µM.
Regarding `C=C(CC[C@H]1[C@@H](C)CCCC1(C)C)C(=O)Cc1c(O)cc(C)c(C=O)c1O` (relative stereo), the results for the 50% inhibitory concentration (IC50) in experiment [1], in experiment [2] and in experiment [3] were 18 µM, 4.41 µM and > 100 µM, respectively.

The term IC50 denotes the concentration at which inhibition is half-maximal.
